Experimental data: ChEMBL document CHEMBL5715960, “Epigenetic Co-Deregulation of EZH2/TET1 is a Senescence-Countering, Actionable Vulnerability in Triple-Negative Breast Cancer” (Theranostics, 2019)
The source made the active and inactive calls. The rule behind the calls is not given here.

Experiments:
MDA-MB-231 [1] = experiment: Antiproliferative activity against human MDA-MB-231 cells assessed as increase in global H3K9me3 expression level by immunoblot analysis; format: functional, cell-based
Procedure, shortened: (§1)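 Cells exposed to GSK343 at 2 µM (standard level unless stated otherwise), lysed and immunoblotted; α-tubulin and total H3 as loading controls.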

BT-474 [2] = experiment: Induction of cell cycle arrest in human BT-474 cells assessed as accumulation of cells at S phase measured at 2 uM by BrdU/PI staining based flow cytometric analysis (reference value: 28.6%); format: functional
MDA-MB-436 [3] = experiment: Upregulation of […] signalling in human MDA-MB-436 cells at 2 uM for 2 days by immunoblot analysis; format: functional, cell-based; conditions: time 2.0 day
MDA-MB-231 [4] = experiment: Effect on human MDA-MB-231 cells assessed as increase in TET1 level at 2 uM in presence of adriamycin by immunoblot analysis; format: functional, cell-based
Procedure, shortened: (§2)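 Immunoblot of MDA-MB-231 and MCF7 lysates after 0.005 µg/ml adriamycin with or without 2 µM GSK343, or DMSO. α-Tubulin and total H3 used as loading controls.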

MDA-MB-231 [5] = experiment: In vivo activation of p53 expression in Crl:NU-Foxn1-nu/nu mouse xenografted with human MDA-MB-231 cells at 5 mg/kg, ip in presence of adriamycin treated for 21 days; format: functional, organism-based; conditions: time 21.0 day
BT-474 [6] = experiment: Antiproliferative activity in human BT-474 cells assessed as increase in SA-beta-gal positive cells at 2 uM for 5 days by SA-beta-gal staining analysis; format: toxicity, cell-based; conditions: bt-474, 120 h, time 5 day
Procedure, shortened: (§3)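 GSK343 2 µM or DMSO for 5 days, then chromogenic SA-β-gal staining and counting of positive cells. Triplicate; mean ± SD.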

MDA-MB-361 [7] = experiment: Cytotoxicity against human MDA-MB-361 cells at 0.5 to 2 uM for 2 days by Guava viacount assay; format: toxicity, cell-based; conditions: mda-mb-361, 48 h, dose 0.5-2 µM, time 2 day
Procedure, shortened: (§4)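 Cells plated at 2 × 10^4 (24-well) or 1 × 10^5 (12-well), exposed to a range of GSK343 concentrations for 2 days against DMSO solvent control; cell number and viability read by Guava ViaCount flow cytometry, relative to DMSO. Triplicate; mean ± SD.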

MCF7 [8] = experiment: Upregulation of CDKN1A gene in human MCF7 cells at 2 uM by qRT-PCR analysis; format: functional, cell-based
Procedure, shortened: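 Relative transcript levels measured by qRT-PCR in cells treated with 2 µM inhibitor, normalised to DMSO-treated control cells. Triplicate experiments unless stated otherwise; mean ± SD reported; unpaired two-tailed Student's t-test at p < 0.05.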

MDA-MB-436 [9] = experiment: In vivo activation of p53 expression in Crl:NU-Foxn1-nu/nu mouse xenografted with human MDA-MB-436 cells at 5 mg/kg, ip in presence of adriamycin treated for 21 days; format: functional, organism-based; conditions: time 21.0 day
BT-474 [10] = experiment: Cytotoxicity against human BT-474 cells at 0.5 to 2 uM for 2 days by Guava viacount assay; format: toxicity, cell-based; conditions: bt-474, 48 h, dose 0.5-2 µM, time 2 day; procedure, shortened: as §4
MDA-MB-436 [11] = experiment: Downregulation of EZH2 in human MDA-MB-436 cells at 2 uM for 2 days by immunoblot analysis; format: functional, cell-based; conditions: time 2.0 day
MDA-MB-231 [12] = experiment: Induction of apoptosis in human MDA-MB-231 cells assessed as increase in accumulation of cells at G1 phase in presence of adriamycin by BrdU/PI-based cell cycle analysis; format: functional
Procedure, shortened: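 Cell cycle by BrdU/PI staining and flow cytometry, giving G1, S and G2 fractions. Cells received 0.005 µg/ml adriamycin with or without 2 µM GSK343, or DMSO. Mean ± SD.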

MDA-MB-436 [13] = experiment: Effect on human MDA-MB-436 cells assessed as increase in TET1 transcription by qRT-PCR analysis; format: functional, cell-based
Procedure, shortened: (§5)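 qRT-PCR of TET1, TET2 and TET3 transcripts in breast cancer cells exposed to GSK343 (2 µM unless otherwise indicated), shown relative to DMSO-treated cells. Mean ± SD, triplicate unless stated.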

BT-474 [14] = experiment: Induction of cell cycle arrest in human BT-474 cells assessed as accumulation of cells at G1 phase measured at 2 uM by BrdU/PI staining based flow cytometric analysis (reference value: 60.8%); format: functional
SK-BR-3 = experiment: Cytotoxicity against human SK-BR-3 cells assessed as increase in cell death at 10 uM for 2 days by Guava viacount assay; format: toxicity, cell-based; conditions: sk-br-3, 48 h, time 2 day; procedure, shortened: as §4
MDA-MB-436 [15] = experiment: Downregulation of EZH2 protein expression in human MDA-MB-436 cells at 2 uM for 2 days by immunoblot analysis; format: functional, cell-based; conditions: time 2.0 day
MDA-MB-436 [16] = experiment: Effect on human MDA-MB-436 cells expressing shTET1 assessed as reduction in PCNA by immunoblot analysis; format: functional, cell-based
MDA-MB-436 [17] = experiment: Downregulation of EZH2 transcription in human MDA-MB-436 cells at 2 uM for 2 days by immunoblot analysis; format: functional, cell-based; conditions: time 2.0 day
MCF7 [18] = experiment: Effect on human MCF7 cells assessed as increase in TET3 transcription by qRT-PCR analysis; format: functional, cell-based; procedure, shortened: as §5
MDA-MB-436 [19] = experiment: Antiproliferative activity against human MDA-MB-436 cells assessed as increase in cell death at 10 uM for 2 days by Guava viacount assay; format: functional, cell-based; conditions: time 2.0 day; procedure, shortened: as §4
MDA-MB-231 [20] = experiment: Effect on human MDA-MB-231 cells expressing shTET1 assessed as increase in H3K9me3 cascade by immunoblot analysis; format: functional, cell-based
MDA-MB-231 [21] = experiment: Antitumor activity against human MDA-MB-231 cells xenografted in Crl:NU-Foxn1-nu/nu mouse assessed as reduction in tumor administered at 5 mg/kg, ip in presence of adriamycin treated for 21 days; format: functional, organism-based; conditions: time 21.0 day
MDA-MB-231 [22] = experiment: Effect on human MDA-MB-231 cells expressing shTET1 assessed as reduction in PCNA by immunoblot analysis; format: functional, cell-based
MDA-MB-436 [23] = experiment: Antiproliferative activity against human MDA-MB-436 cells assessed as increase in global H3K9me3 expression level by immunoblot analysis; format: functional, cell-based; procedure, shortened: as §1
MCF7 [24] = experiment: Induction of cell cycle arrest in human MCF7 cells assessed as accumulation of cells at G1 phase measured at 2 uM by BrdU/PI staining based flow cytometric analysis (reference value: 65.2%); format: functional
MDA-MB-361 [25] = experiment: Antiproliferative activity in human MDA-MB-361 cells assessed as increase in SA-beta-gal positive cells at 2 uM for 5 days by SA-beta-gal staining analysis; format: toxicity, cell-based; conditions: mda-mb-361, 120 h, time 5 day; procedure, shortened: as §3
MDA-MB-436 [26] = experiment: Antitumor activity against human MDA-MB-436 cells xenografted in Crl:NU-Foxn1-nu/nu mouse assessed as reduction in tumor administered at 5 mg/kg, ip in presence of adriamycin treated for 21 days; format: functional, organism-based; conditions: time 21.0 day
MDA-MB-231 [27] = experiment: Effect on human MDA-MB-231 cells expressing shTET1 assessed as increase in p21 cascade by immunoblot analysis; format: functional, cell-based
MDA-MB-231 [28] = experiment: Antiproliferative activity in human MDA-MB-231 cells assessed as increase in SA-beta-gal positive cells at 2 uM for 5 days by SA-beta-gal staining analysis; format: functional, cell-based; conditions: time 5.0 day; procedure, shortened: as §3
MDA-MB-436 [29] = experiment: Upregulation of TET1 in human MDA-MB-436 cells at 2 uM for 2 days by immunoblot analysis; format: functional, cell-based; conditions: time 2.0 day
MCF7 [30] = experiment: Effect on human MCF7 cells assessed as decrease in H3K27me3 level at 2 uM in presence of adriamycin by immunoblot analysis; format: functional, cell-based; procedure, shortened: as §2

In the case of `CCCc1cc(C)[nH]c(=O)c1CNC(=O)c1cc(-c2ccnc(N3CCN(C)CC3)c2)cc2c1cnn2C(C)C`, the Activity (MDA-MB-231 [1]) was “Active”, the Activity (BT-474 [2]) was 26.8% and the Activity (MDA-MB-436 [3]) was “Active”. For the same compound, the Activity (MDA-MB-231 [4]) was “Active”, the Activity (MDA-MB-231 [5]) was “Active” and the Activity (BT-474 [6]) was “Non-Toxic”. The Activity (MDA-MB-361 [7]) was “Non-Toxic”, the Activity (MCF7 [8]) was “inactive” and the Activity (MDA-MB-436 [9]) was “Active”. For the same compound, the Activity (BT-474 [10]) was “Non-Toxic”, the Activity (MDA-MB-436 [11]) was “Active” and the Activity (MDA-MB-231 [12]) was “Active”. For the same compound, the Activity (MDA-MB-436 [13]) was “Active”, the Activity (BT-474 [14]) was 56.8% and the Activity (SK-BR-3) was “Non-Toxic”. The Activity (MDA-MB-436 [15]) was “Active”, the Activity (MDA-MB-436 [16]) was “inactive” and the Activity (MDA-MB-436 [17]) was “Active”. The Activity (MCF7 [18]) was “inactive”, the Activity (MDA-MB-436 [19]) was “Active” and the Activity (MDA-MB-231 [20]) was “inactive”. The Activity (MDA-MB-231 [21]) was “Active”, the Activity (MDA-MB-231 [22]) was “inactive” and the Activity (MDA-MB-436 [23]) was “Active”. The Activity (MCF7 [24]) was 66.1%, the Activity (MDA-MB-361 [25]) was “Non-Toxic” and the Activity (MDA-MB-436 [26]) was “Active”. The Activity (MDA-MB-231 [27]) was “inactive”, the Activity (MDA-MB-231 [28]) was “Active” and the Activity (MDA-MB-436 [29]) was “Active”. The Activity (MCF7 [30]) was “inactive”.
